The text below walks through data of ChEMBL document CHEMBL4387752, “Identification of substituted benzothiazole sulfones as potent and selective inhibitors of endothelial lipase” (Bioorg Med Chem Lett, 2019).

Series [1] can be described thus: Total AUC in Balb/c mouse at 10 mg/kg, po measured after 24 hrs. It counts as ADME, organism-based. On the set-up: dose 10 mg/kg, time AUCmax, route oral. The note with it: in vivo. The procedure, abridged:
(§1)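 Oral PK in fasted male balb/c mice. Dosing vehicle was ethanol/PEG 400/water (10:60:30).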

The nature of series [2]: Metabolic stability in Balb/c mouse liver microsomes assessed as parent compound remaining at 0.5 uM measured after 10 mins. It counts as ADME, Microsome. To be noted: read-out: Stability. The procedure, abridged: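 Test compound at 0.5 μM was incubated for 10 min with mouse liver microsomes. The read-out is the percentage of parent remaining.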
A general note: Microsomes from liver hold many membrane-bound enzymes, among them those of drug oxidation.

In series [3] the target is T1, Endothelial lipase (Homo sapiens, UniProt Q9Y5X9).
T1 sequence (Q9Y5X9 whole entry): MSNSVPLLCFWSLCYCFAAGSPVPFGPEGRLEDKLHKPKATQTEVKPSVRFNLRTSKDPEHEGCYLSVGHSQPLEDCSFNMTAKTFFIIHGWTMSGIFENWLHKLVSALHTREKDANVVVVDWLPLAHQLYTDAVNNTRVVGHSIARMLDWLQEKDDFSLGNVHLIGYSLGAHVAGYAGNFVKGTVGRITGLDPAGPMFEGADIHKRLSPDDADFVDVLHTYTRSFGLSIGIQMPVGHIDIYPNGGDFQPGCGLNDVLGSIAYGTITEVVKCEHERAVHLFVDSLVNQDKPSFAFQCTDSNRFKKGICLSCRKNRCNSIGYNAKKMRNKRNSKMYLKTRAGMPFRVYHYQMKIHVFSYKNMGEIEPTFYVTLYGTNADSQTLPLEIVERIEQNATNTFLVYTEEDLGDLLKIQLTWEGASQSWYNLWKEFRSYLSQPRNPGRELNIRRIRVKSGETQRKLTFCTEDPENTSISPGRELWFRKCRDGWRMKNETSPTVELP
Put plainly: Inhibition of human endothelial lipase derived from human HT1080 cell conditioned media using PED-A1 as substrate incubated for 20 mins and measured every 20 secs for 10 mins by FRET assay. An outline of the steps: (§2)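 IC50s were calculated from mean inhibition values of duplicate determinations.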

For series [4], the target named is T2, Hepatic triacylglycerol lipase (Homo sapiens, UniProt P11150).
T2 sequence (P11150 whole entry): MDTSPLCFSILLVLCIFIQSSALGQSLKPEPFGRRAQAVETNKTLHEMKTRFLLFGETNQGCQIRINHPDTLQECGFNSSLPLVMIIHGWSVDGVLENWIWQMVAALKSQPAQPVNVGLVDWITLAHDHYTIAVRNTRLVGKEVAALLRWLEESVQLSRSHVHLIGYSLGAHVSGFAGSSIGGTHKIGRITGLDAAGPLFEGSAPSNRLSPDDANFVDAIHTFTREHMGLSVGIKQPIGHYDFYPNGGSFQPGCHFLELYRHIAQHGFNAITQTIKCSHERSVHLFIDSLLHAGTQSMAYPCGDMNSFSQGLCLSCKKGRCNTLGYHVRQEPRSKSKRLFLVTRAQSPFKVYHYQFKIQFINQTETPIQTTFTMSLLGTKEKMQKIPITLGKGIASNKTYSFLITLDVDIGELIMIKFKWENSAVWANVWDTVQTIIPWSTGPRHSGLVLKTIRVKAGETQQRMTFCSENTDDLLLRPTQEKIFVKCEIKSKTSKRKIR
The series is described as follows: Inhibition of human hepatic lipase expressed in African green monkey COS7 cells using PED-A1 as substrate incubated for 20 mins and measured every 20 secs for 10 mins by FRET assay. It counts as cell-based. An outline of the steps: as §2

Series [5] is described as follows: Plasma concentration in Balb/c mouse at 10 mg/kg, po measured after 7 hrs. It counts as ADME, organism-based. An outline of the steps:
as §1

The nature of series [6]: Cmax in Balb/c mouse at 10 mg/kg, po. It counts as ADME, organism-based. On the set-up: dose 10 mg/kg, route oral. To be noted: in vivo. The procedure, abridged: as §1
A short description of series [7]: Permeability of compound at pH 5.5 by PAMPA. It counts as ADME. The note with it: read-out: permeability. The procedure, abridged: (§3)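 Permeability was measured by parallel artificial membrane permeability assay (PAMPA) at pH 5.5 and pH 7.4. Values are reported in nm/s.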
For orientation: PAMPA measures passive passage across an artificial lipid membrane.

The target of series [8] is T3, Endothelial lipase (Mus musculus, UniProt Q9WVG5).
T3 sequence (Q9WVG5 whole entry): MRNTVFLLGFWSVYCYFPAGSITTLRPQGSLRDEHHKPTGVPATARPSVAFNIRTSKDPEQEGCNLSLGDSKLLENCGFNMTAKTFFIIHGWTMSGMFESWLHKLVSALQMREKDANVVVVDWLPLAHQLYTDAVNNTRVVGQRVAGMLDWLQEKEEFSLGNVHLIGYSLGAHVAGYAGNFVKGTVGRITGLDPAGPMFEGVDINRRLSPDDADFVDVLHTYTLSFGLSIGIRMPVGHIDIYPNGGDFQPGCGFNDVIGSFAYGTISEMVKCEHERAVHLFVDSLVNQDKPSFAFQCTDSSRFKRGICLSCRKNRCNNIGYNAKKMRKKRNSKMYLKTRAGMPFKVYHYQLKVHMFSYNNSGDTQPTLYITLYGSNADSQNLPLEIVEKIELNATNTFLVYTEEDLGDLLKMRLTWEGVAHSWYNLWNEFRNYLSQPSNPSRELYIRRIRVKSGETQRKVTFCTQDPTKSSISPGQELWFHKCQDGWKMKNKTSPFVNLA
Put plainly: Inhibition of mouse endothelial lipase expressed in HEK293F cells using D31-POPC-HDL as substrate incubated for 2 hrs in presence of mouse plasma by LC/MS analysis. The procedure, abridged:
(§4)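 IC50 values were derived from the means of duplicate inhibition measurements.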

Series [9] in a line: Permeability of compound at pH 7.4 by PAMPA. It counts as ADME. To be noted: read-out: permeability. An outline of the steps: as §3
In series [10] the target is T1, Endothelial lipase. Put plainly: Inhibition of human endothelial lipase using D31-POPC-HDL as substrate incubated for 2 hrs in presence of human serum by LC/MS analysis. The procedure, abridged: as §4
The species entered for a further series is Homo sapiens. Put plainly: Selectivity index, ratio of IC50 for inhibition of human hepatic lipase expressed in African green monkey COS7 cells to IC50 for inhibition of human endothelial lipase derived from human HT1080 cell conditioned media. It counts as cell-based.
Series [11] is described as follows: Plasma concentration in Balb/c mouse at 10 mg/kg, po measured after 24 hrs. It counts as ADME, organism-based. An outline of the steps: as §1
A short description of series [12]: Tmax in Balb/c mouse at 10 mg/kg, po. It counts as ADME, organism-based. To be noted: in vivo. The procedure, abridged:
as §1

Molecules are shown by their SMILES. pIC50: −log10 of the molar value.

The term AUC denotes concentration integrated over time. In general, pIC50 refers to the negative decadic logarithm of the IC50, by convention in mol/L. The term Cmax denotes the maximum level reached in the sampled fluid or tissue. As usually defined, the Tmax is the time from dosing to the highest level.

In series [1], `CS(=O)(=O)C(C(=O)NCCS(N)(=O)=O)c1nc2ccc(-c3ccc(F)nc3)cc2s1` (centres undefined) displayed an AUC at 24 h of 50 nM·h. Moreover, the remaining at 10 min, 0.5 µM in series [2] was determined as 96%. Moreover, the values for the pIC50 (at Endothelial lipase [3]; in [4]; on Endothelial lipase [8]) were 8.30, 5.36 and 6.70, respectively. The concentration at 7 h in series [5] is 0.001 µM. The compound also had a Cmax in series [6] of 0.03 µM. The Papp is 17 nm/s in series [7] and 78 nm/s in [9].
On to `O=C(CNC(=O)C(c1nc2ccc(-c3ccc(F)nc3)cc2s1)S(=O)(=O)Cc1ccccc1)NC1CC1` (centres undefined), for which the pIC50 against Endothelial lipase [3] is 7.60; in series [4] it was 8.15; on Endothelial lipase [10], 7.19; on Endothelial lipase [8] it was 7.03. Also, in the series filed under Homo sapiens, the Ratio IC50 is 0.3.
In turn, `CS(=O)(=O)C(C(=O)NCCS(N)(=O)=O)c1nc2ccc(-c3ccc(C(=O)N4CCOCC4)cc3)cc2s1` (centres undefined) displayed an AUC at 24 h in series [1] of 160 nM·h. Moreover, the remaining at 10 min, 0.5 µM in series [2] stood at 100%. Besides, the pIC50 is 8.00 against Endothelial lipase [3], 6.55 in series [4] and 6.49 on Endothelial lipase [8]. The compound further registered a concentration at 7 h in series [5] of 0.008 µM. This compound yielded a Cmax in [6] of 0.036 µM. The compound further came in with a concentration at 24 h in series [11] of 0.005 µM. The Papp in series [7] was 12 nm/s; in [9], 13 nm/s. Moreover, the Tmax in [12] turned out to be 2.6 h.
In the case of `CS(=O)(=O)C(C(=O)NCCS(N)(=O)=O)c1nc2ccc(-c3ccccc3)cc2s1` (centres undefined), the AUC at 24 h in series [1] came to 14000 nM·h. Besides, the remaining at 10 min, 0.5 µM in series [2] came to 91%. Moreover, the pIC50 at Endothelial lipase [3] was 8.00; in series [4], 7.82; at Endothelial lipase [8] it was 6.68 to 7.00. For the same compound, in series [5], the concentration at 7 h came out at 0.43 µM. In [6], this compound yielded a Cmax of 3.5 µM. For the same compound, the concentration at 24 h in series [11] is 0.13 µM. The Papp in series [7] was 365 nm/s; in [9], 368 nm/s. In addition, the Tmax in [12] is 0.5 h.
In series [4], `CS(=O)(=O)C(C(=O)NCC(=O)NC1CC1)c1nc2ccc(-c3ccccc3)cc2s1` (centres undefined) showed a pIC50 of 7.33.
For `CS(=O)(=O)C(C(=O)NCCS(N)(=O)=O)c1nc2ccc(-c3cnn(CCN4CCOCC4)c3)cc2s1` (centres undefined), the AUC at 24 h in [1] is 100 nM·h. Also, the remaining at 10 min, 0.5 µM in series [2] came out at 74%. Besides, the figures for the pIC50 at Endothelial lipase [3] and on Endothelial lipase [8] were 8.00 and 6.72, respectively. The compound further yielded a concentration at 7 h in series [5] of 0.004 µM. The peak level in [6] (Cmax) was 0.015 µM. This compound had a concentration at 24 h in series [11] of 0.001 µM. For the same compound, the Tmax in series [12] stood at 3 h.
For `CS(=O)(=O)C(C(=O)NCCNS(N)(=O)=O)c1nc2ccc(-c3ccccc3)cc2s1` (centres undefined), the values for the pIC50 (against Endothelial lipase [3]; in series [4]) were 6.35 and 7.09, respectively.
In the same order, the values of `CS(=O)(=O)C(C(=O)NCCCS(N)(=O)=O)c1nc2ccc(-c3ccccc3)cc2s1` (centres undefined) are 5.11 and 7.28.
On to `CS(=O)(=O)C(C(=O)NCC(=O)NC1CC1)c1nc2ccc(-c3ccc(F)nc3)cc2s1` (centres undefined), for which the pIC50 in [4] was 6.89; on Endothelial lipase [10], 8.15; on Endothelial lipase [8], 6.54. The figures for the Papp in series [7] and in series [9] were 252 nm/s and 389 nm/s, respectively. Besides, in the series listed under Homo sapiens, the Ratio IC50 was 2.8.
Take `O=C(CNC(=O)C(c1nc2ccc(-c3ccc(F)nc3)cc2s1)S(=O)(=O)CCC(F)(F)F)NC1CC1` (centres undefined): the pIC50 is 7.10 in series [4], 6.18 on Endothelial lipase [10] and 6.22 at Endothelial lipase [8]. Moreover, the Ratio IC50 in the series listed under Homo sapiens came out at 2.7.
